Screening results from PubChem BioAssay.
RGS4 inh = RGS4 inhibitors, primary screen, cell-based, HEK293 M3R inducible RGS4, calcium flux | hit rate 0.45% among 310,000 | B-score at 10 µM | Fluo-4 calcium flux; hits give high values; triggered by carbachol at its EC20;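 active = B-score, a plate-corrected calcium signal, over three deviations above library mean, with baseline fluorescence within five deviations of library mean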;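 also: RGS4 expression induced by doxycycline in cells with stable M3 receptor; B-score is computed from the integrated fluorescence ratio over baseline after carbachol; higher B-score means a larger calcium signal and so more RGS4 inhibition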
Target sequence (P49798 whole entry, looked up): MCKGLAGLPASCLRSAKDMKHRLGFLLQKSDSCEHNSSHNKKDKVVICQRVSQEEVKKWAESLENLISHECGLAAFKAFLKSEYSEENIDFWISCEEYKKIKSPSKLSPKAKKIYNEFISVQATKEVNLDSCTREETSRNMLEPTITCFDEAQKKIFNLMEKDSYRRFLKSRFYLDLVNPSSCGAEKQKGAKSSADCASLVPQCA
RGS4 pot = RGS4 potentiators or activators, primary screen, cell-based, HEK293 M3R inducible RGS4, calcium flux; carbachol calcium flux Fluo4; hits give low values; B-score at 10 µM; hit rate 0.92% among 310,000; AID 463111, 2010;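 active = B-score of the integrated calcium signal more than 4 SD below the library mean, with starting fluorescence not abnormally high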;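 also: negative B-score means reduced calcium response which marks RGS4 activation or potentiation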
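Material: Inducible-RGS4 HEK293 cells carrying M3 receptor; also added: carbachol at ECmax as muscarinic agonist stimulus; incubation: compound preincubation 20 min at room temperature before agonist; signal: Fluo4-AM (2 µM) calcium-flux fluorescence, kinetic read; measure: integrated calcium ratio converted to B score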
MrgX1 agonist = agonists of human MrgX1 receptor, primary screen, HEK293 cells, Fluo-4 calcium flux; Fluo-4 calcium fluorescence, agonist mode; hits give high values; B-score at 10 µM; hit rate 0.44% among 310,000; AID 588627, 2011;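 active = calcium response B-score plate-corrected fluorescence ratio at least 3 library SD, with starting fluorescence B-score inside 5 SD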
Target sequence (Q96LB2 whole entry, looked up): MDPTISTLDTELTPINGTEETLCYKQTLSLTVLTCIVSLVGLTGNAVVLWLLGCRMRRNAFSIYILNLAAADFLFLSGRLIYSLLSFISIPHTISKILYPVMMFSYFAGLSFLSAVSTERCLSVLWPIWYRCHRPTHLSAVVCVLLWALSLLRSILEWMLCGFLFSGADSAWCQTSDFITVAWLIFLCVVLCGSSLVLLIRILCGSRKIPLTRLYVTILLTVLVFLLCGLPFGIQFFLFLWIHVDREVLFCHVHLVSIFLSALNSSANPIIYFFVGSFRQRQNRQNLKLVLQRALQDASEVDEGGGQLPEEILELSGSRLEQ
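Material: HEK293 cells stably expressing human MrgX1 receptor | Quantity: 15,000 cells per well | Times: Cells plated overnight, dye loaded 0.5 h 37 °C, 0.5 h room temperature | Measured by: Kinetic Fluo-4 NW fluorescence of intracellular calcium | Control set: Positive and negative controls per plate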
MrgX1 PAM = positive allosteric modulators of MrgX1, primary screen, HEK293 cells, Fluo-4 calcium flux. hit rate 0.63% among 310,000. B-score at 10 µM. Mas-related G-protein coupled receptor member X1 (Homo sapiens), Q96LB2. FDSS; hits give high values;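 active = plate-corrected calcium response at least 3 library SD above typical, normal starting fluorescence, not activating the receptor alone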;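 also: compound read alongside a low EC10 to EC30 dose of BAM8-22 agonist; peak minus trough fluorescence over baseline measured at the second addition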
MrgX1 antagonist = antagonists of human MrgX1 receptor, primary screen, HEK293 cells, Fluo-4 calcium flux | BAM8-22 antagonism; hits give low values | B-score at 10 µM | hit rate 1.3% among 310,000;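 active = calcium-response B-score plate-corrected more than 3 library SD below zero, starting fluorescence within 5 deviations, no agonist response on first addition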;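 also: peak minus trough fluorescence over baseline after final BAM8-22 challenge near maximal dose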
RGS4 activ val = reduced carbachol calcium response, RGS4-induced M3R cells, confirmation, RGS4 activator project, cell-based, HEK293 M3R/RGS4 inducible, calcium flux, duplicate; hit rate 89% among 1,100; carbachol calcium flux Fluo4; shares compounds with RGS4 pot; inhibition, % at 10 µM;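 active = inhibition above 3 SD of the buffer control wells, cut at about 41% in these data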;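 also: signal is the integrated peak-minus-minimum Fluo4 fluorescence over baseline ratio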
M3R Ca counter = activity in cells without induced RGS4 expression. shares compounds with RGS4 pot. HEK293 M3R non-induced RGS4, Fluo4 calcium flux; after carbachol challenge at its EC90. inhibition, % at 10 µM. hit rate 82% among 1,100. AID 602283;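 active = inhibition exceeding 3 SD of buffer-only control wells, cut at about 26% in these data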;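 also: percent drop in integrated peak-minus-baseline over baseline Fluo4 ratio after carbachol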
* marks the source's active call; other numbers are inactive results; i = inactive; . = not tested or not shown. Shown are actives, neighbours in structure and some others; about 3.5% of the full set was active somewhere.

SMILES	RGS4 inh	RGS4 pot	MrgX1 agonist	MrgX1 PAM	MrgX1 antagonist	RGS4 activ val	M3R Ca counter
COc1ccc(OC)c(NC(=O)c2cc(OC(C)=O)cc(C(=O)Nc3cc(OC)ccc3OC)c2)c1	i	i	i	i	i	.	.
COc1ccc(CCNC(=O)C(=O)NCC2CCCN2S(=O)(=O)c2ccccc2)cc1 (stereo not given)	i	-12.1*	i	i	i	87.5*	54.3*
COc1ccc(C2c3c(-c4ccccc4O)n[nH]c3C(=O)N2Cc2ccco2)cc1OC (stereo not given)	i	i	i	i	i	.	.
CN(C)C1(CNC(=S)Nc2ccccc2C(F)(F)F)CCCCC1	i	i	i	i	i	.	.
O=C(O)Cn1cnc2c(oc3ccccc32)c1=O	i	i	i	i	i	.	.
O=C(O)c1cc2ncc(CCO)cn2n1	i	i	i	i	i	.	.
NC(=O)N=Nc1c2[nH]c3ccccc3nc-2c2ccccc12	i	-8.58*	i	i	i	56.5*	0.0
CCn1cc(C(=O)NC2CC(C)(C)Cc3c2cnn3-c2cccc(F)c2)cn1 (stereo not given)	i	i	i	i	i	.	.
COc1ccc(Br)cc1C(=O)NC(=S)Nc1ccc(CN2CCOCC2)cc1	i	-9.75*	i	i	i	92.0*	87.3*
CC(C)Cn1c(-c2csc3c2CCCC3)n[nH]c1=S	i	-8.03*	i	i	i	93.5*	66.8*
COc1ccc(-c2nnc(SCC(=O)O)n2Cc2ccccc2)cc1	i	i	i	i	i	.	.
COc1ccc(C(=O)N=c2sc3c(C)ccc(OC)c3n2C)cc1OC	i	-7.72*	i	i	i	86.5*	50.3*
CCOC(=O)C1=C(CC)Nc2ccccc2N=C1NC(=O)c1oc2ccccc2c1C	i	-12.1*	i	i	i	84.0*	52.3*
CC1CCN(c2ccc3c(c2)S(=O)(=O)c2ccccc2C3=O)CC1	i	-8.19*	i	i	i	68.5*	65.3*
COc1ccc(C)cc1S(=O)(=O)N1CCC(C(=O)NC2CCCC2)CC1	i	-8.09*	i	i	i	0.0	0.0
COCCNC(=S)Nc1ccc2nc(N3CCOCC3)cc(C)c2c1	i	-11.4*	i	i	i	0.0	0.0
COc1ccccc1N1CCN(C(=O)c2ccc3c(Cl)c4c(nc3c2)CCCC4)CC1	i	-9.74*	i	i	i	86.5*	78.8*
CCC(=O)N1CCc2cc(S(=O)(=O)NCCC(=O)N3CCN(c4cccc(C)c4)C(C)C3)ccc21 (stereo not given)	i	-8.62*	i	i	i	64.5*	83.8*
COC(=O)C(O)(CC(=O)Nc1ccc(Cl)cc1Cl)C(F)(F)F (stereo not given)	i	-9.21*	i	i	i	0.0	0.0
Cc1ccc(SCC(=O)Nc2ccc(F)cc2[N+](=O)[O-])cc1C	i	i	i	i	i	.	.
Cc1cc(N2CCCCCC2)nc2ccccc12	i	-10.1*	i	i	i	91.5*	47.8*
CCCCNC(=O)O[C@@H]1C[C@H]2CCC(=O)N3CC[C@@H](C1)[C@@H]23	i	i	i	i	i	.	.
C/C(=N\Nc1cccc(Cl)c1)c1ccc(-n2ccnc2)cc1	.	.	i	i	i	.	.
CCOC(=O)C1=C(C)N=C2SC(C)C(=O)N2C1c1cccc(F)c1 (stereo not given)	i	-8.11*	i	i	i	0.0	0.0
COc1ccc(NC(=S)NC(=O)C2CCCCC2)cc1	i	i	i	i	i	.	.
SMILES	RGS4 inh	RGS4 pot	MrgX1 agonist	MrgX1 PAM	MrgX1 antagonist	RGS4 activ val	M3R Ca counter
O=C(Nc1ncccc1O)c1ccc(S(=O)(=O)Nc2ccccc2)cc1	i	i	i	i	i	.	.
O=C(O)/C=C/C(=O)N(CC1CCCO1)C1CC(=O)N(c2c(Cl)cccc2Cl)C1=O (stereo not given)	i	i	i	i	i	.	.
Cc1ccccc1NC(=O)CCN1CCN(Cc2ccccc2)CC1	i	i	i	i	i	.	.
CCCCCCCCCn1ccc(=N)cc1	i	i	i	i	i	.	.
O=C(C1CCC(Cn2c(=S)[nH]c3ccccc3c2=O)CC1)N1CCOCC1 (stereo not given)	i	i	i	i	i	.	.
COc1ccc(C2(C)NC(=O)NC2=O)cc1OC (stereo not given)	i	i	i	i	i	.	.
COc1cccc(C2SCC(=O)N2c2ccc(Br)cc2)c1OC (stereo not given)	i	-9.8*	i	i	i	91.0*	91.8*
CCn1c(C)c(C2=CCN(S(=O)(=O)c3ccccc3)CC2)c2ccccc21	i	i	i	i	i	.	.
O=C1CC2(CCN(C(=O)c3c(F)cccc3F)CC2)Oc2ccccc21	i	i	i	i	i	.	.
CCOC(=O)N1CCN(C(=O)CSCC(=O)Nc2nc(-c3ccccc3)cs2)CC1	i	i	i	i	i	.	.
O=C(NC1CC2CCCC(C1)N2Cc1ccccc1)C1CCCCC1 (stereo not given)	i	-9.86*	i	i	i	59.5*	0.0
COCCN(C(=O)Nc1ccccc1OC)c1nc2ccccc2s1	i	-7.73*	i	i	i	92.0*	91.3*
COc1ccc(C2=NOC(C(=O)Nc3cccnc3Cl)C2)cc1 (stereo not given)	i	i	i	i	i	.	.
CC(C)Cn1c(-c2ccc(F)cc2)n[nH]c1=S	i	-8.53*	i	i	i	61.5*	83.8*
Cc1cccc(C(=O)Nc2scc(-c3ccc(Br)cc3)c2C(=O)O)c1	i	i	i	i	i	.	.
COc1cccc(-c2nc(N3CCCCC3)c3ccccc3n2)c1O	i	-8.8*	i	i	i	92.5*	91.3*
